Test results: ChEMBL document CHEMBL1149827, “Dichapetalin-type triterpenoids and lignans from the aerial parts of Phyllanthus acutissima” (J Nat Prod, 2008)
Converted amounts (≈) assume the structure as drawn.

What was measured:
[1] = system: KB; assay: Cytotoxicity against human KB cells after 72 hrs by sulforhodamine B assay; format: functional; conditions: read-out: ED50 (the source's name)
Summary of the method: (§1)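 SRB assay. Samples from […] DMSO stock, final DMSO 0.5%, triplicate, 72 h at 37 °C, 5% CO2. Media: P-388 Fisher's + 5% BCS; KB DMEM + 10% BCS; Col-2, ASK MEM + 10% FBS; MCF-7, Lu-1 MEM + 5% BCS. TCA-fixed, 0.4% SRB stain, dye solubilized in 10 mM trizma base, A515 read. ED50 reported.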

[2] = target: Human immunodeficiency virus type 1 reverse transcriptase (Human immunodeficiency virus 1) (UniProt Q72547); assay: Inhibition of HIV1 reverse transcriptase at 200 ug/ml
Summary of the method: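 Tannin-free samples at final 200 µg/mL in 10% DMSO added to the reaction mix before HIV-1 RT. Control with 10% DMSO only; nevirapine (2 µg/mL) positive control. Duplicate wells averaged, % RT inhibition calculated.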

[3] = system: Human immunodeficiency virus 1; assay: Selectivity index, ratio of IC50 for deltaTat/Rev deffective HIV1 in 1A2 cells to EC50 for deltaTat/Rev deffective HIV1 in 1A2 cells; format: functional
Summary of the method: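 Ratio of the XTT IC50 in uninfected 1A2 cells to the syncytium-reduction EC50 against ∆Tat/RevMC99 virus in 1A2 cells.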

[4] = system: Human immunodeficiency virus 1; assay: Antiviral activity against deltaTat/Rev deffective HIV1 in 1A2 cells assessed as reduction of syncytium formation; format: functional, organism-based; conditions: Human immunodeficiency virus 1, 1A2
Summary of the method: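 1A2 cells seeded, then compound added as 2-fold serial dilutions in triplicate. After 1 h preincubation, ∆Tat/RevMC99 virus added. Virus, cell and cytotoxicity control wells; AZT positive control. EC50 is the concentration reducing syncytium formation by 50%.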

[5] = system: Col2; assay: Cytotoxicity against human Col2 cells after 72 hrs by sulforhodamine B assay; format: functional; conditions: Col2, 72 h, read-out: ED50 (the source's name); summary of the method: as §1
[6] = system: P388; assay: Cytotoxicity against mouse P388 cells after 72 hrs by sulforhodamine B assay; format: functional; conditions: P388, 72 h, read-out: ED50 (the source's name); summary of the method: as §1
[7] = system: Human immunodeficiency virus 1; assay: Antiviral activity against deltaTat/Rev deffective HIV1 in 1A2 cells assessed as inhibition of metabolic activity in uninfected cells; format: functional; conditions: Human immunodeficiency virus 1, 1A2
Summary of the method: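 Uninfected 1A2 cells (same batch), run in parallel with the syncytium assay, with medium in place of virus. Serial dilutions in duplicate wells, 3 days. XTT–phenazine methosulfate added; formazan read at A450 with A650 reference. IC50 is the dose inhibiting 50% of metabolic activity.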

[8] = system: MCF7; assay: Cytotoxicity against human MCF7 cells after 72 hrs by sulforhodamine B assay; format: functional; conditions: MCF7, 72 h, read-out: ED50 (the source's name); summary of the method: as §1
[9] = system: Lu1; assay: Cytotoxicity against human Lu1 cells after 72 hrs by sulforhodamine B assay; format: functional; conditions: Lu1, 72 h, read-out: ED50 (the source's name); summary of the method: as §1
[10] = Cytotoxicity against rat ASK cells after 72 hrs by sulforhodamine B assay; format: functional; conditions: read-out: ED50 (the source's name); summary of the method: as §1
[11] = system: L1210; assay: Cytotoxicity against mouse L1210 cells; format: functional

| inhibition [2] | EC50 [4] | SMILES | EC50 [1] | Ratio IC50/EC50 [3] | EC50 [5] | EC50 [6] | IC50 [7] | EC50 [8] | EC50 [9] | EC50 [10] | EC90 [11] |
| --- | --- | --- | --- | --- | --- | --- | --- | --- | --- | --- | --- |
| 39.7% | 34.6 µg/mL (≈ 98.2 µM) | O=C1OC[C@@H](Cc2ccc3c(c2)OCO3)/C1=C\c1ccc2c(c1)OCO2 [ISOGADIAN] | > 5 µg/mL | >3.6 | > 5 µg/mL | > 5 µg/mL | > 125 µg/mL | > 5 µg/mL | > 5 µg/mL | > 5 µg/mL |  |
|  |  | C/C(=C\[C@H]1C[C@@H]([C@@H]2CC[C@]34C[C@]23C=C[C@@H]2[C@@]3(C)CC=C5C[C@@H](c6ccccc6)OC[C@]5(C)[C@@H]3C[C@@H](O)[C@]24C)C(=O)O1)CO [DICHAPETALIN A] |  |  |  |  |  |  |  |  | < 0.0001 µg/mL |
| 55.5% | 86.1 µg/mL (≈ 131 µM) | CO[C@@]1(C)CO[C@@]2(C=C([C@@H]3CC[C@]45C[C@]34CC[C@@H]3[C@@]4(C)CC=C6C[C@@H](c7ccc8c(c7)OCO8)OC[C@]6(C)[C@@H]4C[C@@H](O)[C@]35C)C(=O)O2)C1 | > 5 µg/mL | >1.5 | > 5 µg/mL | 0.5 µg/mL (≈ 0.759 µM) | > 125 µg/mL | > 5 µg/mL | > 5 µg/mL | > 5 µg/mL |  |
| -0.5% | < 3.9 µg/mL | CO[C@@]1(C)CO[C@@]2(C1)OC(=O)[C@H]([C@@H]1CC[C@]34C[C@]13CC[C@@H]1[C@@]3(C)CC=C5C[C@@H](c6ccc7c(c6)OCO7)OC[C@]5(C)[C@@H]3C[C@@H](O)[C@]14C)[C@H]2O | > 5 µg/mL | >8.1 | 4.8 µg/mL (≈ 7.09 µM) | 0.005 µg/mL (≈ 0.00739 µM) | 31.6 µg/mL (≈ 46.7 µM) | 1.1 µg/mL (≈ 1.63 µM) | 3.1 µg/mL (≈ 4.58 µM) | > 5 µg/mL |  |
|  |  | COc1cc2c(=O)oc3c(OC)c(O)cc4c(=O)oc(c1OC)c2c34 | > 5 µg/mL |  | > 5 µg/mL | > 5 µg/mL |  | > 5 µg/mL | > 5 µg/mL | > 5 µg/mL |  |
|  |  | Cc1c2ccncc2c(C)c2c1[nH]c1ccccc12 [ELLIPTECINE] | 0.7 µg/mL (≈ 2.84 µM) |  | 0.5 µg/mL (≈ 2.03 µM) | 0.2 µg/mL (≈ 0.812 µM) |  | 0.4 µg/mL (≈ 1.62 µM) | 0.2 µg/mL (≈ 0.812 µM) | 0.2 µg/mL (≈ 0.812 µM) |  |
| 45.4% | 9.9 µg/mL (≈ 27.8 µM) | COc1cc(/C=C2/C(=O)OC[C@H]2Cc2ccc(O)c(OC)c2)ccc1O [ACUTISSIMALIGNAN B] | > 5 µg/mL | 4.9 | > 5 µg/mL | > 5 µg/mL | 48.2 µg/mL (≈ 135 µM) | > 5 µg/mL | > 5 µg/mL | > 5 µg/mL |  |
| 51% | 15.7 µg/mL (≈ 24.9 µM) | COc1c(OC(C)=O)cc2c(=O)oc3c(O)c(O[C@@H]4O[C@@H](C)[C@H](OC(C)=O)[C@@H](OC(C)=O)[C@H]4OC(C)=O)cc4c(=O)oc1c2c34 | > 5 µg/mL | 1.6 | > 5 µg/mL | > 5 µg/mL | 24.9 µg/mL (≈ 39.5 µM) | > 5 µg/mL | > 5 µg/mL | > 5 µg/mL |  |
| 65.9% | 72.9 µg/mL (≈ 119 µM) | CO[C@@]1(C)CO[C@@]2(C=C([C@@H]3CC[C@]45C[C@]34CC[C@@H]3[C@@]4(C)CC=C6C[C@@H](c7ccccc7)OC[C@]6(C)[C@@H]4C[C@@H](O)[C@]35C)C(=O)O2)C1 | > 5 µg/mL | >1.7 | > 5 µg/mL | 0.4 µg/mL (≈ 0.651 µM) | > 125 µg/mL | > 5 µg/mL | > 5 µg/mL | > 5 µg/mL |  |
| -9.2% | > 125 µg/mL | COc1c(O)cc2c(=O)oc3c(O)c(O[C@@H]4O[C@@H](C)[C@H](O)[C@@H](O)[C@H]4O)cc4c(=O)oc1c2c34 | > 5 µg/mL |  | > 5 µg/mL | > 5 µg/mL | > 125 µg/mL | > 5 µg/mL | > 5 µg/mL | > 5 µg/mL |  |

| SMILES | inhibition [2] | EC50 [4] | EC50 [1] | Ratio IC50/EC50 [3] | EC50 [5] | EC50 [6] | IC50 [7] | EC50 [8] | EC50 [9] | EC50 [10] | EC90 [11] |
| --- | --- | --- | --- | --- | --- | --- | --- | --- | --- | --- | --- |
| COc1cc2c(O[C@@H]3OC[C@H](O)[C@H](O)[C@H]3O)c3c(c(-c4ccc5c(c4)OCO5)c2cc1OC)C(=O)OC3 [ACUTISSIMALIGNAN A] | 10.7% | < 3.9 µg/mL | 0.59 µg/mL (≈ 1.15 µM) | >3.1 | 0.25 µg/mL (≈ 0.488 µM) | 0.02 µg/mL (≈ 0.039 µM) | 12.3 µg/mL (≈ 24 µM) | 0.22 µg/mL (≈ 0.429 µM) | 0.14 µg/mL (≈ 0.273 µM) | 2.3 µg/mL (≈ 4.49 µM) |  |
| O=C1OCc2cc3cc4c(cc3c(-c3ccc5c(c3)OCO5)c21)OCO4 [TAIWANIN C] | 88.2% | > 125 µg/mL | > 5 µg/mL |  | > 5 µg/mL | > 5 µg/mL | > 125 µg/mL | > 5 µg/mL | > 5 µg/mL | > 5 µg/mL |  |
